This is an account of results in ChEMBL document CHEMBL4354843, “Structure-Based Design of a Potent and Selective Covalent Inhibitor for SRC Kinase That Targets a P-Loop Cysteine” (J Med Chem, 2020).

The term IC50 denotes the midpoint of a concentration-inhibition curve. Read a low IC50 as higher potency.

Assay [1] deals with Tyrosine-protein kinase Lck (Homo sapiens) (UniProt P06239). Briefly: Binding affinity to wild-type human partial length LCK (R207 to P509 residues) expressed in bacterial expression system assessed as residual binding level at 1 uM by Kinomescan method relative to control. The procedure, abridged:
(§1)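 Active-site-directed competition binding panel of 468 kinases (KinomeScan), compound at 1 μM. The read-out is kinase remaining bound, given as a percentage of the DMSO control. […]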

Assay [2] deals with Aurora kinase C (Homo sapiens) (UniProt Q9UQB9). Briefly: Binding affinity to wild-type human full length AURKC (M1 to S275 residues) expressed in bacterial expression system assessed as residual binding level at 1 uM by Kinomescan method relative to control. The procedure, abridged:
(§2)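 KinomeScan, an active site-directed competition binding panel of 468 kinases. The test compound was at 1 μM. The readout is remaining kinase binding as a percentage of the DMSO control. Scores above 35% were treated as weak binding and not listed.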

The test system of assay [3] is Epidermal growth factor receptor (Homo sapiens), P00533 [UNDEFINED MUTATION]. Briefly: Binding affinity to human partial length EGFR L747-S752del/P753S mutant expressed in bacterial expression system assessed as residual binding level at 1 uM by Kinomescan method relative to control. The procedure, abridged: (§3)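 KinomeScan active site-directed competition binding panel (468 kinases), compound tested at 1 μM. Result expressed as remaining kinase signal versus DMSO control (percent of control).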

Assay [4] addresses Serine/threonine-protein kinase OSR1 (Homo sapiens) (UniProt O95747). Briefly: Binding affinity to wild-type human full length OSR1 (M1 to S527 residues) expressed in mammalian expression system assessed as residual binding level at 1 uM by Kinomescan method relative to control. The procedure, abridged: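 Active-site-directed competition binding panel (KinomeScan) covering 468 kinases. Test agent was screened at 1 μM. The read-out is the remaining kinase signal expressed relative to a DMSO control. Scores above 35%, taken as weak binding, were not reported.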

Assay [5] concerns the target Calcium/calmodulin-dependent protein kinase type IV (Homo sapiens) (UniProt Q16566). Briefly: Binding affinity to wild-type human partial length CAMK4 (A22 to A322 residues) expressed in bacterial expression system assessed as residual binding level at 1 uM by Kinomescan method relative to control.
Assay [6] concerns the target Platelet-derived growth factor receptor beta (Homo sapiens) (UniProt P09619). Briefly: Binding affinity to wild-type human partial length PDGFRB (V582 to Y1009 residues) expressed in bacterial expression system assessed as residual binding level at 1 uM by Kinomescan method relative to control. The procedure, abridged:
as §1

Assay [7] addresses Mitogen-activated protein kinase kinase kinase 14 (Homo sapiens) (UniProt Q99558). Briefly: Binding affinity to wild-type human partial length NIK (L318 to P947 residues) expressed in mammalian expression system assessed as residual binding level at 1 uM by Kinomescan method relative to control.
For assay [8], the system named is Tyrosine-protein kinase ABL1 (Homo sapiens), P00519 [M351T]. Briefly: Binding affinity to human phosphorylated ABL1 M351T mutant (S229 to K512 residues) expressed in mammalian expression system assessed as residual binding level at 1 uM by Kinomescan method relative to control. The procedure, abridged:
(§4)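 Active-site-directed KinomeScan competition binding panel covering 468 kinases, compound tested at 1 μM. Each readout is the kinase signal remaining with compound, expressed as a percentage of the DMSO control. […]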

In assay [9] the target is Activin receptor type-1B (Homo sapiens) (UniProt P36896). Briefly: Binding affinity to wild-type human ACVR1B (S187 to I505 residues) expressed in bacterial expression system assessed as residual binding level at 1 uM by Kinomescan method relative to control. The procedure, abridged:
as §2

The target of assay [10] is Misshapen-like kinase 1 (Homo sapiens) (UniProt Q8N4C8). Briefly: Binding affinity to wild-type human partial length MINK (M1 to K312 residues) expressed in mammalian expression system assessed as residual binding level at 1 uM by Kinomescan method relative to control. The procedure, abridged: as §1
Assay [11] has as its target CDK4/Cyclin D3 (Homo sapiens) (UniProt P11802+P30281). Briefly: Binding affinity to wild-type human full length CDK4/cyclinD3 (M1 to E303 residues) expressed in mammalian expression system assessed as residual binding level at 1 uM by Kinomescan method relative to control. The procedure, abridged:
as §4

Assay [12] has as its target Homeodomain-interacting protein kinase 4 (Homo sapiens) (UniProt Q8NE63). Briefly: Binding affinity to wild-type human partial length HIPK4 (M1 to V384 residues) expressed in bacterial expression system assessed as residual binding level at 1 uM by Kinomescan method relative to control.
Assay [13] deals with Mast/stem cell growth factor receptor Kit (Homo sapiens) (UniProt P10721). Briefly: Binding affinity to wild-type human partial length KIT (I571 to D952 residues) expressed in bacterial expression system assessed as residual binding level at 1 uM by Kinomescan method relative to control.
In assay [14] the target is Mitogen-activated protein kinase kinase kinase 6 (Homo sapiens) (UniProt O95382). Briefly: Binding affinity to wild-type human partial length ASK2 (M278 to R972 residues) expressed in mammalian expression system assessed as residual binding level at 1 uM by Kinomescan method relative to control. The procedure, abridged:
as §2

The target of assay [15] is TGF-beta receptor type-1 (Homo sapiens) (UniProt P36897). Briefly: Binding affinity to wild-type human partial length TGFBR1 (D179 to M503 residues) expressed in bacterial expression system assessed as residual binding level at 1 uM by Kinomescan method relative to control.
Assay [16] relates to Epidermal growth factor receptor (Homo sapiens), P00533 [UNDEFINED MUTATION]. Briefly: Binding affinity to human partial length EGFR E746-A750del mutant expressed in bacterial expression system assessed as residual binding level at 1 uM by Kinomescan method relative to control. The procedure, abridged: as §3
Assay [17] deals with Serine/threonine-protein kinase RIO1 (Homo sapiens) (UniProt Q9BRS2). Briefly: Binding affinity to wild-type human full length RIOK1 (M1 to K568 residues) expressed in bacterial expression system assessed as residual binding level at 1 uM by Kinomescan method relative to control. The procedure, abridged: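 Active-site-directed competition binding screen across a 468-kinase panel, run with the test compound at 1 μM. The read-out is the kinase signal remaining relative to a DMSO control, reported as a percentage. […]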

Assay [18] deals with Serine/threonine-protein kinase 32B (Homo sapiens) (UniProt Q9NY57). Briefly: Binding affinity to wild-type human full length YANK2 (M1 to S414 residues) expressed in bacterial expression system assessed as residual binding level at 1 uM by Kinomescan method relative to control.
The target in assay [19] is Tyrosine-protein kinase HCK (Homo sapiens, UniProt P08631). Briefly: Inhibition of HCK (unknown origin).
For assay [20], the target named is Atypical kinase COQ8A, mitochondrial (Homo sapiens) (UniProt Q8NI60). Briefly: Binding affinity to wild-type human full length ADCK3 (M280 to Q647 residues) expressed in bacterial expression system assessed as residual binding level at 1 uM by Kinomescan method relative to control. The procedure, abridged:
as §4

The subject of assay [21] is Tyrosine-protein kinase ABL1 (Homo sapiens), P00519 [F317L]. Briefly: Binding affinity to human phosphorylated ABL1 F317L mutant (S229 to K512 residues) expressed in mammalian expression system assessed as residual binding level at 1 uM by Kinomescan method relative to control. The procedure, abridged: as §3

Structures are written as SMILES.

Sequence of Epidermal growth factor receptor (Homo sapiens), P00533 [UNDEFINED MUTATION] (P00533 whole entry, looked up, stated change not applied, the tested form may be a part): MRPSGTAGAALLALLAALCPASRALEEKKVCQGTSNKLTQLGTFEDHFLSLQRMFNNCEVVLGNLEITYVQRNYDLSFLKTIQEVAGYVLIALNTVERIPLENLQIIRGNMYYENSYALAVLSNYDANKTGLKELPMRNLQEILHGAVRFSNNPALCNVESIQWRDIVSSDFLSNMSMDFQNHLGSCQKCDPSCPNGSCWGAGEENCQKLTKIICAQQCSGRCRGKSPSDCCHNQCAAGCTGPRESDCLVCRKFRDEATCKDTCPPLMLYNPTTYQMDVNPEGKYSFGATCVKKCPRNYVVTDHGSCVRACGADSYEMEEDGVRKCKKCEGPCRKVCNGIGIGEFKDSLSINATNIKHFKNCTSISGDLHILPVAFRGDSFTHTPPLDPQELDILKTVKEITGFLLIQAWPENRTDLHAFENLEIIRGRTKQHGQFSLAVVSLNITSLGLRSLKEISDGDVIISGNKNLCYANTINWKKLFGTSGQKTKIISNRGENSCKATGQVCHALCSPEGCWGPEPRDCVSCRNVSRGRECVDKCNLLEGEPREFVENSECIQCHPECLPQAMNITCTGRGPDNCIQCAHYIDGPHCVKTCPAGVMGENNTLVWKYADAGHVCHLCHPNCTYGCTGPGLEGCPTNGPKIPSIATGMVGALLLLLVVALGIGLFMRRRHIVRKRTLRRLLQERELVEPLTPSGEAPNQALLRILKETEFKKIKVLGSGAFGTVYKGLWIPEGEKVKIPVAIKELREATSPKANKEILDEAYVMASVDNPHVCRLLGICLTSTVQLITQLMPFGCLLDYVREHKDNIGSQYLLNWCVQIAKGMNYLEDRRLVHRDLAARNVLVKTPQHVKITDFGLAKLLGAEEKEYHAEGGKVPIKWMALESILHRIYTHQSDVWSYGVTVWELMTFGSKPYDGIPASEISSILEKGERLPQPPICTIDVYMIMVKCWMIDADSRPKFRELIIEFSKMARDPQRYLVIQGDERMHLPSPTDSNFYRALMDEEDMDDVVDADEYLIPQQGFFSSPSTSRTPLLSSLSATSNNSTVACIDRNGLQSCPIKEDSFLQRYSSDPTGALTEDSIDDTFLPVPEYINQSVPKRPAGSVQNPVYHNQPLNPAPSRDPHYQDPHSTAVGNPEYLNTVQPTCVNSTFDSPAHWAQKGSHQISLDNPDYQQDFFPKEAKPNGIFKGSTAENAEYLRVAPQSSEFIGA
Sequence of TGF-beta receptor type-1 (Homo sapiens) (P36897 whole entry, the tested form may be a part): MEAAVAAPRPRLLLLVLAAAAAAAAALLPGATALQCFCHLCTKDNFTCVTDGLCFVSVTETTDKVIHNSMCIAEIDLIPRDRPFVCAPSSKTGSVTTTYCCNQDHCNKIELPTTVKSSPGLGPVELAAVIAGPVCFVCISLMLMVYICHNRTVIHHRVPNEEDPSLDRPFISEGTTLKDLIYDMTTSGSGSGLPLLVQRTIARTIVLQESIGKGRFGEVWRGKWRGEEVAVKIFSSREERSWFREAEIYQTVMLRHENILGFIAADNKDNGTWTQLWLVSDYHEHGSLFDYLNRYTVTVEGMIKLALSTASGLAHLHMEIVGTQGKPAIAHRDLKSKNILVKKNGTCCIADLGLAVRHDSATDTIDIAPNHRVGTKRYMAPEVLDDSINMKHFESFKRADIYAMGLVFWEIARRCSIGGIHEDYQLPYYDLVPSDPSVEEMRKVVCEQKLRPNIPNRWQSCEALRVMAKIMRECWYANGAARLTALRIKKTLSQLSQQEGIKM
Sequence of Tyrosine-protein kinase HCK (P08631 whole entry, the tested form may be a part): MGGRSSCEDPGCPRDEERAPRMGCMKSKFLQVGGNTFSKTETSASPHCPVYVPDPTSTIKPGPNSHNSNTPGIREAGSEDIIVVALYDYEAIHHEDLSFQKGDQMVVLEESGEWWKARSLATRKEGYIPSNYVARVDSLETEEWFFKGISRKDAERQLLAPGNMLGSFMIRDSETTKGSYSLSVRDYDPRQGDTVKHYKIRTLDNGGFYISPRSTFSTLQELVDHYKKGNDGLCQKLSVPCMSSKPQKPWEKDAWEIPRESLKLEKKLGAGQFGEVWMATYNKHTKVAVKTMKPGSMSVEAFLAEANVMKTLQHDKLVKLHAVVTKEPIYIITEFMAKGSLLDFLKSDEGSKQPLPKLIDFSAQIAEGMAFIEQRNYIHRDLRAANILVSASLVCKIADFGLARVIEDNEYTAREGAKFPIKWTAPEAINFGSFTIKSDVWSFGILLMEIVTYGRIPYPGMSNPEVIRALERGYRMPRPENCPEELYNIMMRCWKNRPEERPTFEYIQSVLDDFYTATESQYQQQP
Sequence of Misshapen-like kinase 1 (Homo sapiens) (Q8N4C8 whole entry, looked up, the tested form may be a part): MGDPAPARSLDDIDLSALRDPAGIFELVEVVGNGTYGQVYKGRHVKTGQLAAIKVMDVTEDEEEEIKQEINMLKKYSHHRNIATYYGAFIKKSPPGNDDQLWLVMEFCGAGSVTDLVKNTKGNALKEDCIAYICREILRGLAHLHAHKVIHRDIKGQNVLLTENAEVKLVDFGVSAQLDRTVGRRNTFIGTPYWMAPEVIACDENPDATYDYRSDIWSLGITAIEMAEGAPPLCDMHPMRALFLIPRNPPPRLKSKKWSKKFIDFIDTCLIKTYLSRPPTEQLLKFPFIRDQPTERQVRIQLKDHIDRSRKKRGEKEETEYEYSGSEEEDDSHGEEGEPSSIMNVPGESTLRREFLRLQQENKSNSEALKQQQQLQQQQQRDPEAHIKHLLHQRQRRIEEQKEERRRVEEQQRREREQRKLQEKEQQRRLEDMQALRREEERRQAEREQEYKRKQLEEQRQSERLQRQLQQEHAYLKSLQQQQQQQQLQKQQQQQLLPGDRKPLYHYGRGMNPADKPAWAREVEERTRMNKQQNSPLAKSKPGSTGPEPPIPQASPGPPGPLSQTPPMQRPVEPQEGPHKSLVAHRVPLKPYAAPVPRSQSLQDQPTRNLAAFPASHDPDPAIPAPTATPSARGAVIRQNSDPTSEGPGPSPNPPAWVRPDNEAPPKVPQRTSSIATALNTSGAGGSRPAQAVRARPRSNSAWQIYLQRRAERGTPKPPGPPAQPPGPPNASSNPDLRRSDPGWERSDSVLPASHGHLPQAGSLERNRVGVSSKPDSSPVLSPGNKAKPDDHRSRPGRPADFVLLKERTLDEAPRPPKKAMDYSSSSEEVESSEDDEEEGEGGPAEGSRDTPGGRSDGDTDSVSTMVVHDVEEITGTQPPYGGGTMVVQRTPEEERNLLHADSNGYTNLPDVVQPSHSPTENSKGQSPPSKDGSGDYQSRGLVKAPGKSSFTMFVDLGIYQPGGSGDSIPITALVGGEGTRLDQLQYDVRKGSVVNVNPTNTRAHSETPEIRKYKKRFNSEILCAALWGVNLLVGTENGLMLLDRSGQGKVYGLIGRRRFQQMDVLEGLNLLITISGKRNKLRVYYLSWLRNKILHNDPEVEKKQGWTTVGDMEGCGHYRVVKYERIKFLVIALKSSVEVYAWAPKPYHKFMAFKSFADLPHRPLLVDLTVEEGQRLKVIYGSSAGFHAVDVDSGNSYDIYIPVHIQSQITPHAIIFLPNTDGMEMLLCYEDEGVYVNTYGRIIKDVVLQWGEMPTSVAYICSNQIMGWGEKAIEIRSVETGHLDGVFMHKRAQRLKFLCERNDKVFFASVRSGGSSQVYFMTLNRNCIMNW
Sequence of Homeodomain-interacting protein kinase 4 (Homo sapiens) (Q8NE63 whole entry, the tested form may be a part): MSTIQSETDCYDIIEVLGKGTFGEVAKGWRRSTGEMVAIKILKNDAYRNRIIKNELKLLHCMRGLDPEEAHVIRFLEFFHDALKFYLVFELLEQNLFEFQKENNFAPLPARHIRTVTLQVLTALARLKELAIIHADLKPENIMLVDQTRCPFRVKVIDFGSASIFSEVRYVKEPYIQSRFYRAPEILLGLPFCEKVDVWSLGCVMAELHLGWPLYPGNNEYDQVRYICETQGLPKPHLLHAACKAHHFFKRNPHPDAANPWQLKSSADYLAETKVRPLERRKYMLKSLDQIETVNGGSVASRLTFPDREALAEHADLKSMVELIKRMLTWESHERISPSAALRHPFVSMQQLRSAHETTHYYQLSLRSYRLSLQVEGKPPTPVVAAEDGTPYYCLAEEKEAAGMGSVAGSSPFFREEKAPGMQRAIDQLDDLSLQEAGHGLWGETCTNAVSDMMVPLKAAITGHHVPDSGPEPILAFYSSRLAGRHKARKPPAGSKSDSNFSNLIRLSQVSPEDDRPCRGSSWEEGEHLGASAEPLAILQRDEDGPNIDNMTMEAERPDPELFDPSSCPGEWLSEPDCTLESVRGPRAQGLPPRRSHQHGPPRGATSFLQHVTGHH
Sequence of Serine/threonine-protein kinase OSR1 (Homo sapiens) (O95747 2-527 limits assumed): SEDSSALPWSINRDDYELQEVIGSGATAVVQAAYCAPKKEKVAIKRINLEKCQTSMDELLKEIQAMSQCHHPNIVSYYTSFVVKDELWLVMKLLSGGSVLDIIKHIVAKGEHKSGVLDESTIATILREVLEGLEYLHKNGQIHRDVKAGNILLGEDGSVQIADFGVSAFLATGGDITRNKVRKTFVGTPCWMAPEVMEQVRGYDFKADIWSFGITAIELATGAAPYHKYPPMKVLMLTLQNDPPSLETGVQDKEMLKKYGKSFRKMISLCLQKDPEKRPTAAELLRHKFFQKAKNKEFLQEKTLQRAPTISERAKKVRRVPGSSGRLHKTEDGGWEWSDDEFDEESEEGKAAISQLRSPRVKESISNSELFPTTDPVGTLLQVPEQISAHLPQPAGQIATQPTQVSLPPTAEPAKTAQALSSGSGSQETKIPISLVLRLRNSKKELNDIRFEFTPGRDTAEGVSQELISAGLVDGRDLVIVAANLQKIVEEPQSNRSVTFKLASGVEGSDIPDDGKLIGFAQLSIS
Sequence of Aurora kinase C (Homo sapiens) (Q9UQB9 whole entry, the tested form may be a part): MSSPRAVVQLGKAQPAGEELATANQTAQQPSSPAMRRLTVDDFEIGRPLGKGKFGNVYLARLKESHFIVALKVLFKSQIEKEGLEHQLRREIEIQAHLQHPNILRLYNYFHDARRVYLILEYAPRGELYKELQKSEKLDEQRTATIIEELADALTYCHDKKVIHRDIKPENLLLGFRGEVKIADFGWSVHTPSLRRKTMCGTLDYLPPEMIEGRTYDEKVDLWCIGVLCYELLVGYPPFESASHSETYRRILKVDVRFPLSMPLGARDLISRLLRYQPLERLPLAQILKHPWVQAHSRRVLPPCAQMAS

In the case of `C=CC(=O)Nc1ccccc1Nc1nc(Nc2ccc(N3CCN(C)CC3)cc2)ncc1C(=O)Nc1c(C)cccc1Cl`, the Activity in [1] was determined as 0.25%; in assay [2], 98%; in assay [3] it was 74%; in assay [4] it was 100%; in assay [5], 100%; in assay [6], 29%. The Activity in assay [7] was 100%; in assay [8], 0.8%; in assay [9] it was 93%; in [10] it was 81%; in [11], 100%; in [12] it was 100%. The Activity in assay [13] came out at 40%; in assay [14], 64%; in assay [15], 100%; in [16], 67%; in assay [17] it was 100%; in assay [18], 100%. For the same compound, the figures for the Activity in [20] and in [21] were 100% and 1.3%, respectively. The compound also registered an IC50 in assay [19] of 3 nM.
